Values after ≈ are worked out from the molar mass of the structure shown.
What was measured:
[1] = test system: MCF7; experiment: Cytotoxicity against human MCF7 cells after 7 days; type: functional; settings: for EC50: Homo sapiens, MCF7, 168 h, read-out: ED50 (the source's name)
Procedure, shortened: (§1)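 Human solid tumor cell lines A-549 (lung carcinoma), MCF-7 (breast carcinoma) and HT-29 (colon adenocarcinoma) tested in seven-day cytotoxicity assays run at a cancer center cell culture laboratory, with adriamycin as positive control.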

[2] = test system: HT-29; experiment: Cytotoxicity against human HT-29 cells after 7 days; type: functional; settings: for EC50: Homo sapiens, HT-29, 168 h, read-out: ED50 (the source's name); procedure, shortened: as §1
[3] = test system: A549; experiment: Cytotoxicity against human A549 cells after 7 days; type: functional; settings: for EC50: Homo sapiens, A549, 168 h, read-out: ED50 (the source's name); procedure, shortened: as §1
[4] = Toxicity against brine shrimp larvae; type: organism-based; settings: artemia, in vivo

| SMILES | EC50 [1] | EC50 [2] | EC50 [3] | LC50 [4] | ED50 [2] | ED50 [3] | ED50 [1] |
| --- | --- | --- | --- | --- | --- | --- | --- |
| CCCCCCCCCCCC[C@H](O)[C@@H]1CC[C@@H]([C@@H](O)CCCCCCC(O)CCCCC[C@@H](O)CC2=C[C@H](C)OC2=O)O1 (some centres undefined) [ANNOMONTACIN] | 0.165 µg/mL (≈ 0.264 µM) | 0.00258 µg/mL (≈ 0.00413 µM) | 0.00772 µg/mL (≈ 0.0124 µM) | – | – | – | – |
| CCCCCCCCCCCC[C@@H](O)[C@H]1CC[C@H]([C@H](O)CCCC[C@H](O)CCCCC[C@@H](O)CC2=CC(C)OC2=O)O1 (some centres undefined) [ANNONACIN] | 0.0024 µg/mL (≈ 0.00402 µM) | – | – | 0.23 µg/mL (≈ 0.385 µM) | <1 ×10⁻⁷ ug/ml | <1 ×10⁻⁷ ug/ml | – |
| COc1cccc2c1C(=O)c1c(O)c3c(c(O)c1C2=O)C[C@@](O)(C(=O)CO)C[C@@H]3O[C@H]1C[C@H](N)[C@H](O)[C@H](C)O1 [DOXORUBICIN] | 0.0228 µg/mL (≈ 0.0419 µM) | 0.00279 µg/mL (≈ 0.00513 µM) | 0.0011 µg/mL (≈ 0.00202 µM) | – | – | – | – |
| CCCCCCCCCCCCCC[C@@H](O)[C@H](O)CC[C@H](O)[C@@H]1CC[C@@H](CCCCC[C@@H](O)CC2=C[C@H](C)OC2=O)O1 [GIGANTETROCIN A] | 0.63 µg/mL (≈ 1.06 µM) | – | 0.25 µg/mL (≈ 0.419 µM) | 1.4 µg/mL (≈ 2.35 µM) | 4.1 ×10⁻⁵ ug/ml | – | – |
| CCCCCCCCCCCCCCC(O)C(O)CC[C@H](O)[C@H]1CC[C@H](CCCCC[C@@H](O)CC2=C[C@H](C)OC2=O)O1 (some centres undefined) [GIGANTETRONENIN] | 0.603 µg/mL (≈ 1.01 µM) | 0.0537 µg/mL (≈ 0.09 µM) | 0.0047 µg/mL (≈ 0.00787 µM) | – | – | – | – |
| CCCCCCCCCCCCCC[C@@H](O)[C@H]1CC[C@H]([C@H](O)CCCCC(O)CCCCC[C@@H](O)CC2=C[C@H](C)OC2=O)O1 (some centres undefined) [XYLOMATICIN] | – | 0.304 µg/mL (≈ 0.486 µM) | – | 0.11 µg/mL (≈ 0.176 µM) | – | 1.54 ×10⁻⁴ ug/ml | 1.47 ×10⁻⁶ ug/ml |
| CCCCCCCCCCCCCC[C@@H](O)[C@H]1CC[C@H]([C@H](O)CCCCCCC(O)CCC[C@@H](O)CC2=C[C@H](C)OC2=O)O1 (some centres undefined) [XYLOPIACIN] | – | 0.111 µg/mL (≈ 0.178 µM) | – | 0.49 µg/mL (≈ 0.784 µM) | – | 1.36 ×10⁻⁶ ug/ml | 1.39 ×10⁻⁷ ug/ml |
| CCCCCCCCCCCC[C@@H](O)[C@H]1CC[C@H]([C@H](O)CCCCCCC(O)CCC[C@@H](O)CC2=C[C@H](C)OC2=O)O1 (some centres undefined) [XYLOPIANIN] | 18.5 µg/mL (≈ 30.9 µM) | 6.63 µg/mL (≈ 11.1 µM) | 0.0426 µg/mL (≈ 0.0714 µM) | 0.33 µg/mL (≈ 0.553 µM) | – | – | – |
